Measurements: ChEMBL document CHEMBL1821585, “Fluorinated cannabinoid CB2 receptor ligands: synthesis and in vitro binding characteristics of 2-oxoquinoline derivatives” (Bioorg Med Chem, 2011)
pIC50, pKi: −log10 of the molar value.

How the values were obtained:
[1] = Selectivity ratio of Ki for CB1 receptor to Ki for CB2 receptor
Cannabinoid receptor 2 [2] = target: T1, Cannabinoid receptor 2 (Homo sapiens, UniProt P34972); experiment: Binding affinity to CB2 receptor
Cannabinoid receptor 2 [3] = target: T1, Cannabinoid receptor 2; experiment: Displacement of [3H]CP-55940 from human CB2 receptor expressed in human U87 cells after 1 hr by scintillation counting; format: cell-based, U-87MG ATCC
Method in brief: (§1)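 Membranes from lentivirally transduced U87 glioblastoma cells stably expressing hCB1 or hCB2, sorted on an mKateS158A co-reporter. Cells at 80–90% confluence were homogenised in 50 mM Tris-HCl, 5 mM MgCl2, 2.5 mM EDTA, pH 7.4. Aliquots of 30–50 μg protein were incubated 1 h at 4°C with 2.8 nM [3H]CP-55,940 plus graded compound concentrations, then GF/C-filtered. Ki was derived from the competition curves.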

Cannabinoid receptor 1 [4] = target: T2, Cannabinoid receptor 1 (Homo sapiens, UniProt P21554); experiment: Displacement of [3H]CP-55940 from human CB1 receptor expressed in human U87 cells after 1 hr by scintillation counting; format: cell-based, U-87MG ATCC; method in brief: as §1
Homo sapiens = organism: Homo sapiens; experiment: Selectivity ratio of Ki for human CB1 receptor to Ki for human CB2 receptor
Cannabinoid receptor 1 [5] = target: T2, Cannabinoid receptor 1; experiment: Binding affinity to CB1 receptor

T1 sequence (P34972 whole entry): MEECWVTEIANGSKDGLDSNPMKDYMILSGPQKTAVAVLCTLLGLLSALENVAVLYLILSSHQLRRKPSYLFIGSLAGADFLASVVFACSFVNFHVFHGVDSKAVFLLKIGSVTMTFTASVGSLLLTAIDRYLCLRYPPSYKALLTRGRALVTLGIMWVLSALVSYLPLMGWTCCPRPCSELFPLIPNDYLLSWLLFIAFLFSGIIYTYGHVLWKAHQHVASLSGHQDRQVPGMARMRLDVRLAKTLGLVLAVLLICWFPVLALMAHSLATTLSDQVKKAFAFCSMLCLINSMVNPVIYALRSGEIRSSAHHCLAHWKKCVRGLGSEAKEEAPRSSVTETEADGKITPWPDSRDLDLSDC
T2 sequence (P21554 whole entry): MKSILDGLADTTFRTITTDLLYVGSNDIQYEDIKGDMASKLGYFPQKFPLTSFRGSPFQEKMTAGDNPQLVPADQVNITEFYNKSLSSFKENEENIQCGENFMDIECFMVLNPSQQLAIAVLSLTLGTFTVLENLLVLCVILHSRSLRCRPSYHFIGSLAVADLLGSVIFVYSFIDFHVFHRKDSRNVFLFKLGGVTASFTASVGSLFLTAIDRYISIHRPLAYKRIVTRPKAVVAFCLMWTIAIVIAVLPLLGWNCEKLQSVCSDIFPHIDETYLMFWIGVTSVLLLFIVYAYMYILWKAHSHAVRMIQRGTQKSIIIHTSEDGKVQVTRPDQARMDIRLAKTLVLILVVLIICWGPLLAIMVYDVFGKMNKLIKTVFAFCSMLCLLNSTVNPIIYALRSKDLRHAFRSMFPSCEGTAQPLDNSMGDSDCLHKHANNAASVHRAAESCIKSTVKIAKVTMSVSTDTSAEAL

| Structure (SMILES) | Ratio Ki [1] | pKi (Cannabinoid receptor 2 [2]) | pKi (Cannabinoid receptor 2 [3]) | pKi (Cannabinoid receptor 1 [4]) | Ratio Ki (Homo sapiens) | further results |
| --- | --- | --- | --- | --- | --- | --- |
| Cc1ccc(Cn2nc(C(=O)N[C@@H]3C(C)(C)[C@@H]4CC[C@@]3(C)C4)cc2-c2ccc(Cl)c(C)c2)cc1 | 32 | – | – | – | – | – |
| CCCCCC(C)(C)c1cc(OC)c2c(c1)OC(C)(C)[C@@H]1CCC(C)=C[C@@H]21 | 170 | – | – | – | – | – |
| CCCCOc1c(OC)ccc2cc(C(=O)O)c(=O)[nH]c12 | 28300 | 10.49 | – | – | – | – |
| COc1ccc2cc(C(=O)NCCc3ccc(F)cc3)c(=O)[nH]c2c1OC | – | – | 8.30 | < 5.00 | – | – |
| CCCCOc1c(OC)c([N+](=O)[O-])cc2cc(C(=O)NCCc3ccc(F)cc3)c(=O)[nH]c12 | – | – | 8.85 | < 5.00 | > 7140 | – |
| CCCCOc1c(OC)ccc2cc(C(=O)NCCc3ccc(F)cc3)c(=O)[nH]c12 | – | – | 8.62 | < 5.00 | > 4170 | – |
| CCCCCc1cc2cc(C(=O)NCCc3ccc(F)cc3)c(=O)n(C)c2c(O)c1OC | 20100 | 10.37 | – | – | – | pKi (Cannabinoid receptor 1 [5]): 3.06 |
| CCCOc1c(OC)ccc2cc(C(=O)NCCc3ccc(F)cc3)c(=O)[nH]c12 | 16000 | – | – | – | – | – |
| CCCCOc1c(OC)ccc2cc(C(=O)NCc3cn(CCF)nn3)c(=O)[nH]c12 | – | – | 6.21 | < 5.00 | > 16 | – |
| CCCCOc1c(OC)ccc2cc(C(=O)NCC(F)c3ccccc3)c(=O)[nH]c12 (centres undefined) | – | – | 9.10 | < 5.00 | > 12500 | – |
| CCCCOc1c(OC)ccc2cc(C(=O)NCc3ccc(F)cc3)c(=O)[nH]c12 | – | – | 8.55 | < 5.00 | > 3570 | – |
| CCCCCOc1c(OC)ccc2cc(C(=O)NCCN3CCOCC3)c(=O)n(C)c12 | 11000 | – | – | – | – | – |
| CCCCOc1c(OC)ccc2cc(C(=O)NCCCF)c(=O)[nH]c12 | – | – | 7.24 | < 5.00 | > 172 | – |
| COc1ccc2cc(C(=O)NCCF)c(=O)[nH]c2c1OC | – | – | < 5.00 | < 5.00 | > 1 | – |
| CCCCCCC(C)(C)c1cc(OC)c(C2CCCC(C)(O)C2)c(OC)c1 (centres undefined) | 220 | 7.64 | – | – | – | pKi (Cannabinoid receptor 1 [5]): 5.30 |
| COc1ccc2cc(C(=O)NCc3ccc(F)cc3)c(=O)[nH]c2c1OC | – | – | < 5.00 | < 5.00 | > 1 | – |
| CCCCOc1c(OC)ccc2cc(C(=O)NCCc3ccc(N)cc3)c(=O)[nH]c12 | – | 7.65 | – | – | – | pIC50 (Cannabinoid receptor 2 [2]): 8.80 |
| CCCCOc1c(OC)ccc2cc(C(=O)NCCF)c(=O)[nH]c12 | – | – | 6.31 | < 5.00 | > 20.5 | – |
| CCCCOc1c(OC)ccc2cc(C(=O)NCCc3cn(CCF)nn3)c(=O)[nH]c12 | – | – | 5.62 | < 5.00 | > 4 | – |
| CCCCCc1cc2cc(C(=O)OC)c(=O)[nH]c2c(O)c1OC | 262000 | 10.85 | – | – | – | – |
| Cc1c(C(=O)NN2CCCCC2)nn(-c2ccc(Cl)cc2Cl)c1-c1ccc(Cl)cc1 | 32 | – | – | – | – | – |
| COc1ccc2c(c1)c(CCN1CCOCC1)c(C)n2C(=O)c1cccc(Cl)c1Cl | 146 | 7.85 | – | – | – | – |
| CCCCCc1cc2cc(C(=O)NCCc3ccc(F)cc3)c(=O)[nH]c2c(O)c1OC | 66600 | 10.44 | – | – | – | pKi (Cannabinoid receptor 1 [5]): 2.62 |
| CCCCCOc1c(OC)ccc2cc(C(=O)NCCc3ccncc3)c(=O)[nH]c12 | 20800 | 11.00 | – | – | – | – |
| COc1ccc2cc(C(=O)NCC(F)c3ccccc3)c(=O)[nH]c2c1OC (centres undefined) | – | – | 7.66 | < 5.00 | > 454 | – |
